# Data reported in ChEMBL document CHEMBL4814017, “Discovery and optimization of novel 3-benzyl-N-phenyl-1H-pyrazole-5-carboxamides as bifunctional antidiabetic agents stimulating both insulin secretion and glucose uptake” (Eur J Med Chem, 2021).
# Activity calls are given as the source filed them. The rule behind the calls is not given here.
# How the values were obtained:
# [1] = Induction of insulin secretion in rat INS-1 cells assessed as glucose stimulation index at 5 uM followed by stimulated with 16.7 mM glucose measured after 1 hrs by ELISA relative to basal insulin level; format: functional, INS1
# Method in brief: (§1)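 Rat insulinoma INS-1 cells grown in RPMI 1640 with 11 mM glucose, 10% FBS, HEPES, pyruvate and 2-mercaptoethanol. After 24 h seeding, cells washed in KRB pH 7.4 with 3.3 mM glucose, starved 2 h, given compound for 30 min, then 3.3 mM (basal) or 16.7 mM glucose for 1 h. Insulin measured by rat insulin ELISA at 450 nm. GSI = stimulated/basal insulin. Triplicate, mean ± SD. Gliclazide control.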
# [2] = Cytotoxicity against rat INS1 cells assessed as cell viability at 10 uM incubated for 24 hrs by MTT assay relative to untreated control; format: cell-based; details: read-out: Activity
# [3] = Induction of insulin secretion in rat INS-1 cells assessed as glucose stimulation index at 10 uM followed by stimulated with 16.7 mM glucose measured after 1 hrs by ELISA relative to basal insulin level; format: functional, INS1; method in brief: as §1
# INS1 [4] = experiment: Activation of PI3K/Akt signalling pathway in rat INS1 cells assessed as increase in p-IRS2 expression at 2.5 to 10 uM after 24 hrs by Western blot analysis; format: cell-based; details: filed as activator, dose 2.5-10 µM
# Method in brief: (§2)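 INS-1 cells seeded in 6-well plates, grown 24 h, then treated 24 h with 0, 2.5, 5 or 10 µM; vehicle control 0.5% DMSO. Lysed in RIPA with 1 mM PMSF at 4 °C, protein by BCA. Blots probed for p-IRS-2 (Ser731), IRS-2, p-PI3K, PI3K, p-Akt (Ser473), Akt, PPAR-γ, PDX-1 and GAPDH, HRP anti-rabbit secondary, ECL detection, densitometry. Triplicate, n = 3, SD.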
# C2C12 [5] = experiment: Activation of PI3K/Akt signalling pathway in mouse C2C12 cells assessed as increase in p-Akt expression upto 50 uM incubated for 16 hrs by Western blot analysis; format: cell-based; details: filed as activator, dose microM <=50, time 16.0 hrs
# Method in brief: (§3)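 C2C12 myoblasts grown in DMEM to 90% confluence and differentiated 4 days in DMEM with 2% horse serum. Myotubes then held 16 h in DMEM with 2% BSA and 10% FBS with 0, 5, 10, 20 or 50 µM compound. Western blot for MG53, IRS-1, p-PI3K, PI3K, p-Akt, Akt and GAPDH.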
# INS1 [6] = experiment: Induction of PDX-1 expression in rat INS-1 cells at 2.5 to 10 uM after 24 hrs by Western blot analysis; format: functional, cell-based; details: dose 2.5-10 µM; method in brief: as §2
# INS1 [7] = experiment: Activation of PI3K/Akt signalling pathway in rat INS1 cells assessed as increase in p-Akt expression at 2.5 to 10 uM after 24 hrs by Western blot analysis; format: cell-based; details: filed as activator, dose 2.5-10 µM; method in brief: as §2
# INS1 [8] = experiment: Activation of PI3K/Akt signalling pathway in rat INS1 cells assessed as increase in p-PI3K expression at 2.5 to 10 uM after 24 hrs by Western blot analysis; format: cell-based; details: filed as activator, dose 2.5-10 µM; method in brief: as §2
# C2C12 [9] = experiment: Upregulation of IRS-1 level in mouse C2C12 cells upto 50 uM after 16 hrs by Western blot analysis; format: functional, cell-based; details: dose microM <=50, time 16.0 hrs; method in brief: as §3
# C2C12 [10] = experiment: Downregulation of MG53 level in mouse C2C12 cells after 16 hrs by Western blot analysis; format: functional, cell-based; details: dose microM <=50, time 16.0 hrs; method in brief: as §3
# C2C12 [11] = experiment: Activation of PI3K/Akt signalling pathway in mouse C2C12 cells assessed as increase in p-PI3K expression upto 50 uM incubated for 16 hrs by Western blot analysis; format: cell-based; details: filed as activator, dose microM <=50, time 16.0 hrs; method in brief: as §3
# INS1 [12] = experiment: Induction of PPARgamma expression in rat INS1 cells at 2.5 to 10 uM after 24 hrs by Western blot analysis; format: functional, cell-based; details: dose 2.5-10 µM; method in brief: as §2
# [13] = Cytotoxicity against human LX2 cells assessed as reduction in cell viability incubated for 24 hrs by MTT assay; format: cell-based; details: lx-2, 24 h
# C2C12 [14] = experiment: Induction of glucose uptake in mouse C2C12 cells incubated for 16 hrs in absence of insulin by 2-NBDG uptake assay; format: functional, cell-based; details: dose microM <=50, time 16.0 hrs
# Method in brief: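 Differentiated C2C12 myotubes (4 days, DMEM with 2% horse serum) held 16 h in DMEM with 2% BSA and 10% FBS, with or without compound and without insulin, after which basal glucose uptake was measured.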
# 3T3-L1 = experiment: Cytotoxicity against mouse 3T3-L1 cells assessed as reduction in cell viability incubated for 24 hrs by MTT assay; format: cell-based; details: 3t3-l1, 24 h
SMILES,Activity_index [1],"viability at 24 h, 10 µM [2] [%]",Activity_index [3],other results
COc1ccccc1NC(=O)c1cc(Cc2ccc(Cl)cc2)n[nH]1,1.56,98.1,,
COC(=O)c1ccc(NC(=O)c2cc(Cc3ccc(OC)cc3)n[nH]2)cc1,,99.2,1.85,
COc1ccc(Cc2cc(C(=O)Nc3cccc(OC)c3OC)[nH]n2)cc1,1.13,98.9,,
O=C(Nc1ccc2c(c1)OCO2)c1cc(Cc2ccc(F)cc2)n[nH]1,1.25,97.6,,
COc1ccc(NC(=O)c2cc(Cc3ccc(Cl)cc3)n[nH]2)c(OC)c1,14.9,96.3,,Activity (INS1 [4]): Dose-Dependent Effect; Activity (C2C12 [5]): Active; Activity (INS1 [6]): Active; Activity (INS1 [7]): Dose-Dependent Effect; Activity (INS1 [8]): Dose-Dependent Effect; Activity (C2C12 [9]): Active; inhibition (C2C12 [10]): Dose-Dependent Effect; Activity (C2C12 [11]): Active; Activity (INS1 [12]): Active; Activity [13]: Non-Toxic; Activity (C2C12 [14]): Dose-Dependent Effect; Activity (3T3-L1): Non-Toxic
O=C(Nc1ccc2c(c1)OCO2)c1cc(Cc2ccc(Cl)cc2)n[nH]1,1.29,101,,
COC(=O)c1ccc(NC(=O)c2cc(Cc3ccc(F)cc3)n[nH]2)cc1,,102,1.42,
O=C(Nc1ccc(C(F)(F)F)cc1)c1cc(Cc2ccc(F)cc2)n[nH]1,,92.8,2.02,
COc1ccc(Cc2cc(C(=O)Nc3ccc(C(C)(C)C)cc3)[nH]n2)cc1,,99.4,1.64,
COc1ccc(N(C)C(=O)c2cc(Cc3ccc(Cl)cc3)n[nH]2)c(OC)c1,1.33,93.3,,
O=C(Nc1ccccc1)c1cc(Cc2ccc(F)cc2)n[nH]1,,100,2,
Cc1ccc(S(=O)(=O)NC(=O)NN2CC3CCCC3C2)cc1 (stereo not drawn) [GLICLAZIDE],4.22,98.7,5.86,
COc1ccccc1NC(=O)c1cc(Cc2ccc(F)cc2)n[nH]1,3.67,104,,
COc1ccc(NC(=O)c2cc(Cc3cccc(Cl)c3)n[nH]2)c(OC)c1,1.29,97.7,,
COc1ccc(Cc2cc(C(=O)Nc3ccccc3)[nH]n2)cc1,,105,4.4,
COc1ccc(Cc2cc(C(=O)Nc3ccc(C(F)(F)F)cc3)[nH]n2)cc1,,98.4,2.07,
COc1cccc(NC(=O)c2cc(Cc3ccc(F)cc3)n[nH]2)c1OC,1.16,102,,
O=C(Nc1ccc(C(F)(F)F)cc1)c1cc(Cc2ccc(Cl)cc2)n[nH]1,,102,1.69,
COc1ccc(NC(=O)c2cc(C(=O)c3ccc(Cl)cc3)n[nH]2)c(OC)c1,1.49,100,,
COc1ccc(Cc2cc(C(=O)Nc3ccc(OC)cc3)[nH]n2)cc1,,105,1.66,
COc1ccc(Cc2cc(C(=O)Nc3ccc(OC)cc3OC)[nH]n2)cc1,1.58,101,,

SMILES,Activity_index [1],"viability at 24 h, 10 µM [2] [%]",Activity_index [3],other results
O=C(Nc1ccc(F)cc1)c1cc(Cc2ccc(F)cc2)n[nH]1,,100,1.86,
COc1ccc(Cc2cc(C(=O)Nc3ccc4c(c3)OCO4)[nH]n2)cc1,1.13,102,,
O=C(Nc1ccc(F)cc1)c1cc(Cc2ccc(Cl)cc2)n[nH]1,,94.9,6.73,
COc1ccc(NC(=O)c2cc(Cc3ccc(F)cc3)n[nH]2)cc1,,95.6,2.03,
COc1ccc(NC(=O)c2cc(Cc3ccc(Cl)cc3)nn2C)c(OC)c1,1.37,96.2,,
COc1cccc(NC(=O)c2cc(Cc3ccc(Cl)cc3)n[nH]2)c1OC,1.85,98.8,,
COc1ccc(OC)c(NC(=O)c2cc(Cc3ccc(Cl)cc3)n[nH]2)c1,3.25,97.9,,
COC(=O)c1ccc(NC(=O)c2cc(Cc3ccc(Cl)cc3)n[nH]2)cc1,,101,1.48,
COc1ccc(Cc2cc(C(=O)Nc3cc(OC)ccc3OC)[nH]n2)cc1,2.35,100,,
COc1ccc(NC(=O)c2cc(Cc3ccc(F)cc3)n[nH]2)c(OC)c1,1.93,99.9,,
COc1ccc(NC(=O)c2cc(Cc3ccccc3Cl)n[nH]2)c(OC)c1,2.43,102,,
COc1ccc(Cc2cc(C(=O)Nc3cccc(OC)c3)[nH]n2)cc1,1.55,102,,
COc1ccc(Cc2cc(C(=O)Nc3ccccc3OC)[nH]n2)cc1,1.66,101,,
CC(C)(C)c1ccc(NC(=O)c2cc(Cc3ccc(F)cc3)n[nH]2)cc1,,98.6,1.96,
CC(C)(C)c1ccc(NC(=O)c2cc(Cc3ccc(Cl)cc3)n[nH]2)cc1,,97.5,4.89,
COc1ccc(OC)c(NC(=O)c2cc(Cc3ccc(F)cc3)n[nH]2)c1,1.52,104,,
COc1ccc(Cc2cc(C(=O)Nc3ccc(F)cc3)[nH]n2)cc1,,105,2.49,
COc1cccc(NC(=O)c2cc(Cc3ccc(Cl)cc3)n[nH]2)c1,1.54,96.5,,
COc1ccc(NC(=O)c2cc(Cc3ccc(Cl)cc3)n[nH]2)cc1,2.6,101,7.59,
COc1cccc(NC(=O)c2cc(Cc3ccc(F)cc3)n[nH]2)c1,7.49,101,,
O=C(Nc1ccccc1)c1cc(Cc2ccc(Cl)cc2)n[nH]1,,109,5.24,
